From publication PMC2649372 (Biochemistry, 2008)
Positions count from the first letter of the chain named. Marks after values point to notes of the source that are not given here.

Key:
Assay in all cases: Agonist-induced currents, voltage clamp electrophysiology in Xenopus oocytes
Assay type in all cases: cell-based
[1] = target: T1, E129D mutant 5-HT3 receptor (mouse 5-HT3A subunit) (Mus musculus, UniProt P23979, E129D); conditions: E129D
T1 sequence (P23979 24-483 isoform P23979-2 E129D limits assumed): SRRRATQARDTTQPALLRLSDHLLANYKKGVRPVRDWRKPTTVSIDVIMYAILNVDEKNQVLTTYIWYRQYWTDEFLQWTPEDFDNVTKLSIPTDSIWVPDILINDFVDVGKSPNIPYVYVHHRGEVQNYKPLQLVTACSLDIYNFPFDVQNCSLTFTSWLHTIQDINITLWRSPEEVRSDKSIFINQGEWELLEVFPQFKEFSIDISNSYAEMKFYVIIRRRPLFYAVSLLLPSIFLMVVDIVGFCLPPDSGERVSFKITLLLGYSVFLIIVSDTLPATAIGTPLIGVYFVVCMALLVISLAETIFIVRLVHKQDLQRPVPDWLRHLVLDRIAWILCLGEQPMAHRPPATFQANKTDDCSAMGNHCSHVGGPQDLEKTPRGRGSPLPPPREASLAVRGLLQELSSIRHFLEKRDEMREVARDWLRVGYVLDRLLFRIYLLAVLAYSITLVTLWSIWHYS

[2] = target: T2, N128V mutant 5-HT3 receptor (mouse 5-HT3A subunit) (Mus musculus, UniProt P23979, N128V)
T2 sequence (P23979 24-483 isoform P23979-2 N128V limits assumed): T1 sequence (P23979 24-483 isoform P23979-2 E129D limits assumed) with N105V, D106E

[3] = target: T3, N128Q mutant 5-HT3 receptor (mouse 5-HT3A subunit) (Mus musculus, UniProt P23979, N128Q); conditions: N128Q
T3 sequence (P23979 24-483 isoform P23979-2 N128Q limits assumed): T1 sequence (P23979 24-483 isoform P23979-2 E129D limits assumed) with N105Q, D106E

[4] = target: T4, E129N mutant 5-HT3 receptor (mouse 5-HT3A subunit) (Mus musculus, UniProt P23979, E129N); conditions: E129N
T4 sequence (P23979 24-483 isoform P23979-2 E129N limits assumed): T1 sequence (P23979 24-483 isoform P23979-2 E129D limits assumed) with D106N

[5] = target: T5, E129-Nha mutant 5-HT3 receptor (mouse 5-HT3A subunit) (Mus musculus, UniProt Q6J1J7)
T5 sequence (Q6J1J7 24-483): T1 sequence (P23979 24-483 isoform P23979-2 E129D limits assumed) with D106E, F436L
Summary of the method: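 Mouse 5-HT3A receptor carrying Nha or Akp, introduced by nonsense suppression. Stage V-VI Xenopus oocytes were co-injected with 5 ng cRNA and 25 ng photodeprotected aminoacyl-tRNA. Controls received tRNA without an amino acid. At 24-72 h, agonist currents were recorded by two-electrode voltage clamp at -60 mV, 22-25 °C, in Ca-free ND96 (pH 7.5).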

Row | EC50 [1] | pEC50 ([1]; SR = small (<100 nA) responses) | EC50 [2] | pEC50 [2] | EC50 [3] | pEC50 [3] | EC50 [4] | nH (Hill coefficient) [4] | pEC50 ([4]; SR = small (<100 nA) responses) | SMILES | nH (Hill coefficient) [1] | size of agonist response (current) [1] | nH (Hill coefficient) [2] | nH (Hill coefficient) [3] | size of agonist response (current) [4] | EC50 [5] | nH (Hill coefficient) [5] | pEC50 [5]
1 | 250 nM | 6.60 ± 0.10 | 74 nM | 7.13 ± 0.02 ^b | 3000 nM | 5.52 ± 0.18 ^b | 620 nM | 1.25 ± 0.19 | 6.21 ± 0.05 | N=C(N)NC(=N)Nc1cccc(Cl)c1 [mCPBG, m-chlorophenylbiguanide] | 1.19 ± 0.31 | > 5 µA | 5.07 ± 0.85 ^b | 2.41 ± 0.16 | > 5 µA | 560 nM | 1.91 ± 0.60 | 6.25 ± 0.07
2 | – | – | – | – | – | – | – | – | – | NCCc1c[nH]c2ccc(O)cc12 [5-HT, 5-hydroxytryptamine] | 1.81 ± 0.16 ^b | > 5 µA | 3.18 ± 0.60 | 2.11 ± 0.29 | > 5 µA | 3500 nM | 1.18 ± 0.12 ^b | 5.45 ± 0.04
